Shown are actives, neighbours in structure and some others; about 11% of the full set was active somewhere.
S1P3 agonist: human S1P3 receptor agonists, primary screen, cell-based, primary and confirmation, NFAT-BLA reporter; S1P3 NFAT-BLA reporter cells, agonism, FRET ratio; relative to 1 µM S1P, basal subtracted; activation, % at 4.5 µM; 60,000 tested, 0.1% active;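 active = activation above the screen-wide mean plus 3 SD, cut at about 4.5% in these data, passing the limit was not always enough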
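Benchmarks: high control 1 µM S1P / System: stable CHO line with human S1P3, Gα16, NFAT-BLA reporter / Dosing: single compound concentration, 4.5 µM final / Timing: 4 h compound at 37 °C, 2 h substrate at RT / Measured by: FRET β-lactamase substrate fluorescence, excitation 405 nm, 460/535 nm emission ratio, background-subtracted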
M1 antagonist: antagonists of rat M1 muscarinic receptor; Muscarinic acetylcholine receptor M1 (Rattus norvegicus), P08482; CHO-M1 cells, Fluo-4 calcium, ACh EC80 antagonist mode; active compounds read low; B-score at 10 µM; 64,000 tested, 3.4% active; AID 628, 2007;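 active = calcium fluorescence response, raw or row-and-column corrected B-score, differing from the plate sample mean either way at a set confidence level, mostly lower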
S1P1 ag-PAM: S1P1 agonists and agonism potentiators, primary screen, cell-based, primary and confirmation screens, CRE-bla reporter; 56,000 tested, 0.57% active; AID 449, 2006; Sphingosine 1-phosphate receptor 1 (Homo sapiens), P21453; activation, % at 9.5 µM; S1P1 CRE-bla cells, forskolin, beta-lactamase FRET, potentiator mode; S1P1 agonist co-added at EC20, 2 nM; 100% = saturating reference agonist, 0% = basal;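 active = activation above a cutoff set at the mean activation of all tested compounds plus 3 SD, cut at about 54% in these data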;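 also: forskolin at 4 µM as EC80 and the EC20 agonist is SEW2871; 100% = SEW2871 at its EC100 plus forskolin at EC80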
TNAP act mid DEA: human TNAP enzyme activators, primary screen, biochemical, luminescent, intermediate phosphate acceptor level; AID 813, 2007; purified TNAP, CDP-star luminescence, 100 mM DEA, 30 min; active compounds read high; scale: 0 levamisole-inhibited, 1 vehicle-only enzyme; 64,000 tested, under 10 active; Alkaline phosphatase, tissue-nonspecific isozyme (Homo sapiens), P05186; activation factor at 20 µM;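 active = activation factor of at least 2 at 20 µM, relative to controls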
Target sequence (P05186 whole entry, looked up): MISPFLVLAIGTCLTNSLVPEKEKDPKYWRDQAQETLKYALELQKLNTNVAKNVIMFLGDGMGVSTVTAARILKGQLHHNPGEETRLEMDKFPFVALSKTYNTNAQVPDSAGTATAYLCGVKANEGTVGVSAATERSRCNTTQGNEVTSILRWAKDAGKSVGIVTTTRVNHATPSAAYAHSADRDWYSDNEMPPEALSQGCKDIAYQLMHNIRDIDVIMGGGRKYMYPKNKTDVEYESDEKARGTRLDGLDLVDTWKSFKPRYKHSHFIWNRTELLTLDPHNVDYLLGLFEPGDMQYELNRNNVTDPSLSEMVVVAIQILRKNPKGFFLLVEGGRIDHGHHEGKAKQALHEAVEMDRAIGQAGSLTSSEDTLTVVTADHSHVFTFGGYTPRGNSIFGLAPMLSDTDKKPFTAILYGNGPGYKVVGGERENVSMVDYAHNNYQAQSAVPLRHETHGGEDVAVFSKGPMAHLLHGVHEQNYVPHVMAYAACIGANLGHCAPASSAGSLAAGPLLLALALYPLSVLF
D1 mod: D1 CRE-luciferase signal change, two-sided – cell-based, HEK293 D1, dopamine EC30, D1 allosteric modulator project, primary screen | AID 641, 2007 | 58,000 tested, 5.9% active | B-score at 10 µM | D(1A) dopamine receptor (Homo sapiens), P21728 | dopamine EC30 potentiation; actives deviate in either direction;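 active = luminescence count or its row- and column-corrected plate score outside the 99.7% band of the plate's sample wells, on either side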
M1 ag: M1 muscarinic receptor agonists, primary screen, CHO-M1 cells, Fluo-4 calcium, agonist mode. AID 626, 2007. Fluo-4 calcium fluorescence; active compounds read high. 64,000 tested, 3% active. B-score at 10 µM. Muscarinic acetylcholine receptor M1;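 active = fluorescence rise, raw or as B-score row- and column-corrected plate score, outside the 99.7% band of its plate's samples, either direction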
D1 PAM confirm: D1 receptor positive allosteric modulators, retest, confirmation, cell-based, HEK293 D1, CRE-luciferase, duplicate; dopamine EC30 potentiation; active compounds read high; luminescence at 10 µM; 2,200 tested, 88% active; shares compounds with D1 mod;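 active = luminescence in either of two replicates above the same-plate mean plus 3 SD of the low-dose dopamine control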
D1 no dopamine: D1 receptor agonism without dopamine, confirmation, mechanism study for D1 allosteric modulator project, cell-based, HEK293 D1, CRE-luciferase, secondary assay 1. shares compounds with D1 mod. luminescence, no dopamine; active compounds read high. luminescence at 10 µM. 1,900 tested, 0.8% active; in the data active = luminescence above about 3900
Isoprot counter: isoproterenol response counter-screen activity for D1 modulators | shares compounds with D1 mod | HEK293 D1 CRE-luciferase, isoproterenol EC30 counter-screen; active compounds read high | luminescence at 10 µM | 2,200 tested, 63% active | AID 647;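 active = luminescence in either replicate above plate mean of wells with a partly effective reference agonist dose plus 3 SD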;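 also: isoproterenol raises cAMP through native beta-adrenoceptor Gs so signal bypasses D1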
Starred values were filed as active, the others as inactive; · = not tested or not shown.

SMILES	S1P3 agonist	M1 antagonist	S1P1 ag-PAM	TNAP act mid DEA	D1 mod	M1 ag	D1 PAM confirm	D1 no dopamine	Isoprot counter
O=C(c1cccc(F)c1)N1CCN(Cc2ccco2)CC1	-1	-0.45	-9	1	3.9*	-1.1	8236	1664	2524
CC(C)Nc1nc(NC(C)C)nc(Oc2ccc(/C=N/O)cc2)n1	0	-0.39	-40	0.9	5.3*	-0.0024	6456*	·	2472
Cn1c(Cn2c(=O)sc3ccccc32)nnc1SCC(=O)NCCc1ccccc1	-1	-0.33	1	1	-0.61	0.62	·	·	·
O=c1c2cc3ccccc3n2cnn1Cc1ccccc1F	-1	-0.33	-22	0.9	3.1*	1.5	21084*	1636	3920*
O=C(O)CCCc1nc2ccccc2s1	0	0.18	-14	0.9	-1.1	-0.88	·	·	·
CCc1nc2ccccc2n1Cc1ccc(OC)c(OC)c1	·	-0.2	·	1	6.2*	0.45	18880*	1604	5464*
COC(=O)C(C)Oc1ccc2c3c(c(=O)oc2c1)CCCCC3 (stereo not given)	0	-0.14	4	0.9	0.56	0.14	·	·	·
COc1ccc(C2CC(=O)c3cnc(NC(=O)c4ccccc4)nc3C2)cc1OC (stereo not given)	-1	-0.31	-27	1	4.6*	0.054	9012*	1692	3456*
N#C/C(=C1/CCCCCN1)c1nc2ccccc2s1	0	0.33	7	0.9	6.2*	-0.0075	8248*	1304	3136*
COc1cccc(C2=NOC(C(=O)Nc3cccc(C(C)=O)c3)C2)c1OC (stereo not given)	1	-1	-8	0.9	3.6*	1.6	4760	1744	2552
N#CC1=C(N)n2c(s/c(=C\c3ccco3)c2=O)=C(C#N)C1c1ccco1 (stereo not given)	-1	0.82	7	0.8	12*	0.018	14056*	1704	3716
CCOc1ccc(OCC)c(NC(=O)C2CCCN(S(=O)(=O)c3cnc[nH]3)C2)c1 (stereo not given)	1	-0.35	-6	0.9	0.11	0.0073	·	·	·
N#Cc1nc(-c2cccs2)oc1NCC1CCCO1 (stereo not given)	0	1.5	-3	0.9	13*	-0.51	18624*	·	2376
COc1cc2c(cc1OC)-c1cc(NC3CCCCCC3)nc(=O)n1CC2	1	1.2	-55	0.9	4*	0.31	20748*	2368	16100*
CN(Cc1ccccc1)c1nc2c(c(=O)[nH]c(=O)n2C)n1Cc1ccccc1Cl	-1	0.69	-34	0.8	17*	0.042	21184*	1740	8160*
Cc1nn2c(N3CCCC3)cc(C(C)C)nc2c1-c1ccccc1	0	1.1	-16	0.9	5.3*	0.19	5624*	1528	2896
Cn1nnc(NCc2cc(Br)ccc2OCc2cccs2)n1	-1	-0.33	25	0.9	0.29	-0.2	·	·	·
CC1CCN(c2nc(-c3ccncc3)nc3ccccc23)CC1	-2	-0.68	-72	0.9	3.9*	-0.88	9916*	1776	4700*
CCn1c(=S)sc2c(=O)n(-c3ccccc3)c(SC)nc21	·	-0.69	·	0.9	1.2	-0.8	·	·	·
O=C(NC(Cc1ccccc1)c1nc2ccccc2[nH]1)C1CC(=O)N(c2ccc3c(c2)OCCO3)C1 (stereo not given)	0	0.37	0	1.1	·	0.48	·	·	·
CC(=O)Nc1c(-c2ccccc2)nc2ncccn12	1	0.13	-25	1	0.53	-0.49	·	·	·
COC(=O)c1sccc1NC(=O)c1cc(C)on1	0	0.055	-34	1	3.4*	0.065	10948*	1860	3180*
COc1ccc(S(=O)(=O)N2CCc3ccccc32)cc1C(=O)OCc1nnc(-c2ccccc2)o1	0	1.7	-3	0.9	3.2*	-0.22	7576*	1476	3328*
c1ccc(OCc2nnc3sc(-c4cccs4)nn23)cc1	-1	-0.036	12	0.9	6.4*	-0.22	15144*	1772	3640*
O=C(Nc1ccccc1C(=O)NCc1ccccc1)c1ccco1	-1	-0.29	·	0.8	1.6	1.3	·	·	·
SMILES	S1P3 agonist	M1 antagonist	S1P1 ag-PAM	TNAP act mid DEA	D1 mod	M1 ag	D1 PAM confirm	D1 no dopamine	Isoprot counter
CCC(=O)c1ccc(OCC(O)Cn2cnc3ccccc32)cc1 (stereo not given)	-1	-0.013	6	0.8	·	-1.6	·	·	·
Fc1ccccc1CSc1nnnn1-c1ccc2c(c1)OCO2	-2	-0.27	·	0.8	5.1*	0.64	11056*	1596	3348
CN1CCN(C(=O)c2ccc(N(Cc3ccc(Cl)cc3)S(C)(=O)=O)cc2)CC1	0	-0.61	-1	0.9	-0.04	0.24	·	·	·
CCc1nnc(NC(=O)C2CCCN2S(=O)(=O)c2ccc(F)cc2)s1 (stereo not given)	1	0.51	5	0.9	0.26	0.28	·	·	·
CCOc1ccc(Br)cc1-c1noc(-c2cccs2)n1	0	0.095	·	0.9	6.7*	-1.3	22604*	1692	4336*
Cc1ccc(-c2nnc(CSc3nc(C)nc4sc(C)c(C)c34)o2)cc1	0	0.19	-21	0.9	-0.6	0.28	·	·	·
CCOC(=O)c1ccc(NC(=O)c2nccnc2C(=O)O)cc1	0	-0.59	-13	1	·	0.13	·	·	·
CCOCCn1c(SCc2ccc(F)cc2)nc2c1c(=O)[nH]c(=O)n2C	-1	-0.29	-2	0.9	-0.047	0.6	·	·	·
CC(=O)c1cccc(-n2nnnc2SCC(=O)N2CCCC2)c1	0	-1.6	-6	0.9	1.1	-0.035	·	·	·

Bioassay records (PubChem BioAssay)
